Activity calls are given as the source filed them. The calls are words filed in the database; no cut-off is given here. Where a SMILES comes first, the peptide text is derived from it.
Columns and labels:
PBMC [1] = assay: Immunosuppressive activity in human PBMC assessed as inhibition of PHA-induced cell proliferation at 1 to 100 ug/ml after 4 days by MTT assay; assay type: functional, cell-based
In short: (§1)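 PBMC (2×10^5 cells/well) in supplemented RPMI-1640, stimulated with 5 µg/mL PHA, with peptide at 1, 10 or 100 µg/mL. DMSO dilutions as control; no-PHA wells as baseline. Proliferation read by MTT after 4 days of incubation. Data given as mean OD of quadruplicate wells ± SE.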

PBMC [2] = assay: Cytotoxicity against human PBMC assessed as reduction in cell viability at 1 to 100 ug/ml after 24 hrs by MTT assay; assay type: cell-based
In short: (§2)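 Single-donor PBMC isolated on LSM, resuspended in RPMI-1640 with 10% FCS, L-glutamine, pyruvate, 2-mercaptoethanol and antibiotics. Cells plated at 3×10^5 per well and cultured 24 h with peptide at 1, 10 or 100 µg/mL. Survival read by MTT and expressed as % viable cells versus matched DMSO controls.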

PBMC [3] = assay: Anti-inflammatory activity in human PBMC assessed as inhibition of LPS-induced TNFalpha production at 10 ug/ml after overnight incubation by immunoassay; assay type: functional
In short: (§3)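 Diluted venous blood from a single donor (10× in RPMI-1640), 1 mL cultures, stimulated with 1 µg/mL LPS from E. coli O:111:B4. Peptides added at 1 and 10 µg/mL from DMSO stock (5 mg/200 µL) diluted in RPMI-1640. DMSO dilutions served as 100% controls. Overnight incubation, then supernatants frozen at -20 C and TNF-α measured by ELISA.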

PBMC [4] = assay: Cytotoxicity against human PBMC assessed as reduction in cell viability at 100 ug/ml after 24 hrs by MTT assay; assay type: cell-based; in short: as §2
PBMC [5] = assay: Immunosuppressive activity in human PBMC assessed as inhibition of PHA-induced proliferation after 4 days by MTT assay; assay type: functional, cell-based; in short: as §1
PBMC [6] = assay: Immunosuppressive activity in human PBMC assessed as inhibition of PHA-induced cell proliferation at 10 ug/ml after 4 days by MTT assay; assay type: functional, cell-based; in short: as §1
HT-29 = assay: Cytotoxicity against human HT-29 cells at 12 ug/ml; assay type: functional, cell-based
A-431 = assay: Cytotoxicity against human A431 cells at 6 ug/ml; assay type: functional, cell-based
PBMC [7] = assay: Anti-inflammatory activity in human PBMC assessed as inhibition of LPS-induced TNFalpha production at 1 to 10 ug/ml after overnight incubation by immunoassay; assay type: functional, cell-based; in short: as §3

SMILES | Activity (PBMC [1]) | Activity (PBMC [2]) | inhibition at 10 µg/mL (PBMC [3]) [%] | Activity (PBMC [5]) | inhibition (PBMC [3]) | Activity (PBMC [6]) | further results
CC[C@H](C)[C@H](N)C(=O)N[C@H](C(=O)N[C@@H](CC(C)C)C(=O)N[C@H](C(=O)N1CCC[C@H]1C(=O)N1CCC[C@H]1C(=O)N[C@H](CCC(=O)N[C@H](CCC(=O)N[C@@H](CC(C)C)C(=O)O)Cc1ccccc1)Cc1ccccc1)C(C)C)[C@@H](C)CC | inactive | Non-Toxic | 45 |  |  |  | 
CC[C@H](C)[C@@H]1NC(=O)[C@H](CC(C)C)NC(=O)CC[C@@H](Cc2ccccc2)NC(=O)[C@H](Cc2ccccc2)NC(=O)[C@@H]2CCCN2C(=O)[C@@H]2CCCN2C(=O)[C@H](C(C)C)NC(=O)[C@H](CC(C)C)NC(=O)[C@H]([C@@H](C)CC)NC1=O |  |  |  | Dose-dependent effect | Active | Active | Activity (PBMC [4]): Toxic
CC[C@H](C)[C@@H]1NC(=O)[C@H](CC(C)C)NC(=O)[C@H](Cc2ccccc2)NC(=O)[C@H](Cc2ccccc2)NC(=O)[C@@H]2CCCN2C(=O)[C@@H]2CCCN2C(=O)[C@H](C(C)C)NC(=O)[C@H](CC(C)C)NC(=O)[C@H]([C@@H](C)CC)NC1=O (cyclo(FFLIILVPP)) |  |  |  |  |  |  | Activity (HT-29): inactive; Activity (A-431): inactive
CC[C@H](C)[C@H](N)C(=O)N[C@H](C(=O)N[C@@H](CC(C)C)C(=O)N[C@H](C(=O)N1CCC[C@H]1C(=O)N1CCC[C@H]1C(=O)N[C@H](CCC(=O)N[C@@H](Cc1ccccc1)C(=O)N[C@@H](CC(C)C)C(=O)O)Cc1ccccc1)C(C)C)[C@@H](C)CC | inactive | Non-Toxic | 45 |  |  |  | 
CC[C@H](C)[C@H](N)C(=O)N[C@H](C(=O)N[C@@H](CC(C)C)C(=O)N[C@H](C(=O)N1CCC[C@H]1C(=O)N1CCC[C@H]1C(=O)N[C@H](CCC(=O)N[C@@H](CCC(=O)N[C@@H](CC(C)C)C(=O)O)Cc1ccccc1)Cc1ccccc1)C(C)C)[C@@H](C)CC | inactive | Non-Toxic | 45 |  |  |  | 
CC[C@H](C)[C@@H]1NC(=O)[C@H](CC(C)C)NC(=O)CC[C@H](Cc2ccccc2)NC(=O)CC[C@H](Cc2ccccc2)NC(=O)[C@@H]2CCCN2C(=O)[C@@H]2CCCN2C(=O)[C@H](C(C)C)NC(=O)[C@H](CC(C)C)NC(=O)[C@H]([C@@H](C)CC)NC1=O |  |  |  | Dose-dependent effect | Active | Active | inhibition (PBMC [7]): Active
CC[C@H](C)[C@H](N)C(=O)N[C@H](C(=O)N[C@@H](CC(C)C)C(=O)N[C@H](C(=O)N1CCC[C@H]1C(=O)N1CCC[C@H]1C(=O)N[C@@H](Cc1ccccc1)C(=O)N[C@@H](CCC(=O)N[C@@H](CC(C)C)C(=O)O)Cc1ccccc1)C(C)C)[C@@H](C)CC | inactive | Non-Toxic | 45 |  |  |  | 
CC[C@H](C)[C@H](N)C(=O)N[C@H](C(=O)N[C@@H](CC(C)C)C(=O)N[C@H](C(=O)N1CCC[C@H]1C(=O)N1CCC[C@H]1C(=O)N[C@@H](CCC(=O)N[C@@H](Cc1ccccc1)C(=O)N[C@@H](CC(C)C)C(=O)O)Cc1ccccc1)C(C)C)[C@@H](C)CC | inactive | Non-Toxic |  |  | inactive |  | 
CC[C@H](C)[C@@H]1NC(=O)[C@H](CC(C)C)NC(=O)CC[C@@H](Cc2ccccc2)NC(=O)CC[C@H](Cc2ccccc2)NC(=O)[C@@H]2CCCN2C(=O)[C@@H]2CCCN2C(=O)[C@H](C(C)C)NC(=O)[C@H](CC(C)C)NC(=O)[C@H]([C@@H](C)CC)NC1=O |  |  |  | Dose-dependent effect | Active | Active | 
CC[C@H](C)[C@@H]1NC(=O)[C@H](CC(C)C)NC(=O)CC[C@@H](Cc2ccccc2)NC(=O)CC[C@@H](Cc2ccccc2)NC(=O)[C@@H]2CCCN2C(=O)[C@@H]2CCCN2C(=O)[C@H](C(C)C)NC(=O)[C@H](CC(C)C)NC(=O)[C@H]([C@@H](C)CC)NC1=O |  |  |  | Dose-dependent effect | Active | Active | Activity (PBMC [4]): Toxic
CC[C@H](C)[C@H](N)C(=O)N[C@H](C(=O)N[C@@H](CC(C)C)C(=O)N[C@H](C(=O)N1CCC[C@H]1C(=O)N1CCC[C@H]1C(=O)N[C@@H](CCC(=O)N[C@H](CCC(=O)N[C@@H](CC(C)C)C(=O)O)Cc1ccccc1)Cc1ccccc1)C(C)C)[C@@H](C)CC | inactive | Non-Toxic | 45 |  |  |  | 
CC[C@H](C)[C@@H]1NC(=O)[C@H](CC(C)C)NC(=O)[C@H](Cc2ccccc2)NC(=O)CC[C@@H](Cc2ccccc2)NC(=O)[C@@H]2CCCN2C(=O)[C@@H]2CCCN2C(=O)[C@H](C(C)C)NC(=O)[C@H](CC(C)C)NC(=O)[C@H]([C@@H](C)CC)NC1=O |  |  |  | Dose-dependent effect | Active | Active | Activity (PBMC [4]): Toxic
CC[C@H](C)[C@@H]1NC(=O)[C@H](CC(C)C)NC(=O)CC[C@H](Cc2ccccc2)NC(=O)CC[C@@H](Cc2ccccc2)NC(=O)[C@@H]2CCCN2C(=O)[C@@H]2CCCN2C(=O)[C@H](C(C)C)NC(=O)[C@H](CC(C)C)NC(=O)[C@H]([C@@H](C)CC)NC1=O |  |  |  | Dose-dependent effect | Active | Active | 
CC[C@H](C)[C@@H]1NC(=O)[C@H](CC(C)C)NC(=O)CC[C@H](Cc2ccccc2)NC(=O)[C@H](Cc2ccccc2)NC(=O)[C@@H]2CCCN2C(=O)[C@@H]2CCCN2C(=O)[C@H](C(C)C)NC(=O)[C@H](CC(C)C)NC(=O)[C@H]([C@@H](C)CC)NC1=O |  |  |  | Dose-dependent effect | Active | Active | 
CC[C@H](C)[C@H](N)C(=O)N[C@H](C(=O)N[C@@H](CC(C)C)C(=O)N[C@H](C(=O)N1CCC[C@H]1C(=O)N1CCC[C@H]1C(=O)N[C@@H](Cc1ccccc1)C(=O)N[C@H](CCC(=O)N[C@@H](CC(C)C)C(=O)O)Cc1ccccc1)C(C)C)[C@@H](C)CC | inactive | Non-Toxic | 45 |  |  |  | 
CC[C@H](C)[C@H](N)C(=O)N[C@H](C(=O)N[C@@H](CC(C)C)C(=O)N[C@H](C(=O)N1CCC[C@H]1C(=O)N1CCC[C@H]1C(=O)N[C@@H](CCC(=O)N[C@@H](CCC(=O)N[C@@H](CC(C)C)C(=O)O)Cc1ccccc1)Cc1ccccc1)C(C)C)[C@@H](C)CC | inactive | Non-Toxic | 45 |  |  |  | 

Source: ChEMBL document CHEMBL4043099, “Synthesis and biological activity of cyclolinopeptide A analogues modified with γ4-bis(homo-phenylalanine)” (Bioorg Med Chem, 2017)
